Data set [1] has as its target Cystic fibrosis transmembrane conductance regulator (Homo sapiens, UniProt P13569). The experiment in a line: Binding affinity to human CFTR F508 deletion mutant expressed in FRT cells assessed as increase in iodine influx after 16 to 20 hrs by fluorescence assay. The data set is classed as cell-based. The method, boiled down: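 FRT cells stably coexpressing human ΔF508-CFTR and halide sensor YFP-H148Q/I152L, grown 24 h at 37 °C, then incubated 16–20 h with test compound. Washed in PBS, then 20 min in PBS with forskolin (20 μM) and genistein (50 μM). Fluorescence (ex 500, em 535 nm) recorded 2 s baseline, then 12 s after I⁻-substituted PBS addition; initial I⁻ influx rate from exponential regression; EC50 and Vmax from concentration dependence.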

Data set [2] is described as follows: Octanol-water partition coefficient, log P by reverse-phase HPLC analysis. The format is physicochemical. In a few lines:
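logP derived from reverse-phase HPLC capacity factor: logk from measured retention time, converted via a calibration curve of standards with known logP versus their logk values.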

In general, EC50 refers to the concentration needed to bring the measured effect to its halfway point. The logP is a log measure of how a compound divides between an organic and an aqueous phase.

Chain of Cystic fibrosis transmembrane conductance regulator (P13569 whole entry, looked up): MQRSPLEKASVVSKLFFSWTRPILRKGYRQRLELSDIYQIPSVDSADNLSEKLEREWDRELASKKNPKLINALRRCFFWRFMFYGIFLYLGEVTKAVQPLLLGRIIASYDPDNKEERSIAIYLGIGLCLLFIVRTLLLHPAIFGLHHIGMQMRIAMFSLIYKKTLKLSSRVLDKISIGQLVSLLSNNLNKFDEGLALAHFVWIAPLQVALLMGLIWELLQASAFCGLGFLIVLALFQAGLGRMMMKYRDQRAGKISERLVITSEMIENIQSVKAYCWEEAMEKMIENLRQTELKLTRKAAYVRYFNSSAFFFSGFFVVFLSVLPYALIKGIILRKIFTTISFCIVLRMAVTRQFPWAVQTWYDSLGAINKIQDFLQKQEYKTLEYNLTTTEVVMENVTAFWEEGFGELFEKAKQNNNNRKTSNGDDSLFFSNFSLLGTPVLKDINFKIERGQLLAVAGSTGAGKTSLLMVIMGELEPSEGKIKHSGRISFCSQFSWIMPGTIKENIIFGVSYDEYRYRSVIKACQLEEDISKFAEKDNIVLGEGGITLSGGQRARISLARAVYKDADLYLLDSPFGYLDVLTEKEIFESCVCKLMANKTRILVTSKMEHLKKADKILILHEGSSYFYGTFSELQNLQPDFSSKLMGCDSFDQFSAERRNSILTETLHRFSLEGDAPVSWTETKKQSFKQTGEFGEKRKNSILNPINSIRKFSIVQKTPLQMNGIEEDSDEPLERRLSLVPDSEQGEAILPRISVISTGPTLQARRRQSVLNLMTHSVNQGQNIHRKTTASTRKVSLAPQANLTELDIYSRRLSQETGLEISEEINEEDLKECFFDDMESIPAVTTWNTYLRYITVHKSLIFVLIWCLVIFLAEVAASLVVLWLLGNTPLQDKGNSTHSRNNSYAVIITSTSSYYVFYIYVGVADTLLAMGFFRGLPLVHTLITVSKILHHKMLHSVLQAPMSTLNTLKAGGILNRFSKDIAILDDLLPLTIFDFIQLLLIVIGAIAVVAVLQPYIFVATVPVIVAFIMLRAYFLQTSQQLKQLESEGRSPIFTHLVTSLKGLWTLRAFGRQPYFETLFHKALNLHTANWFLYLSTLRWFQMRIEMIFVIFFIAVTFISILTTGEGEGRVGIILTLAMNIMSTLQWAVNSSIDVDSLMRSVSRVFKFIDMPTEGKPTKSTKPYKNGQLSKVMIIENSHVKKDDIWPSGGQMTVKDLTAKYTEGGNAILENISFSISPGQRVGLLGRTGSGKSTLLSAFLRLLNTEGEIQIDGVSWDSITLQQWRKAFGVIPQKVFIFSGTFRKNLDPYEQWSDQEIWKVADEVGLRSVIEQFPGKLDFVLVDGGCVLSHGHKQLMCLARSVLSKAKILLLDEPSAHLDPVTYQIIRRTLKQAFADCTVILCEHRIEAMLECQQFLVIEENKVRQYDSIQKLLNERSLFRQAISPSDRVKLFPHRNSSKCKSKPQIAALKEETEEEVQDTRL

In the case of `COc1ccc(NC(=O)c2cc(-c3sc(NC(=O)C(C)(C)C)nc3C)n(-c3ccc(Br)cc3)n2)cc1`, the EC50 in data set [1] is 3400 nM. This molecule also had a log partition coefficient (logP) in data set [2] of 5.52.

As for `CCOC(=O)c1cc(-c2sc(NC(=O)C(C)(C)C)nc2C)nn1Cc1ccccc1`, the EC50 in data set [1] is 8500 nM. On the same count and under the same terms, with `COc1ccc(Cl)cc1Nc1nc(-c2sc(NC(=O)C(C)(C)C)nc2C)cs1` the figure was 700 nM.

In the case of `COc1ccc(Cl)cc1Nc1nc2c(s1)CCCc1nc(NC(=O)C(C)(C)C)sc1-2`, the EC50 in data set [1] amounted to 300 nM.
